# The source made the active and inactive calls. The calls are words filed in the database; no cut-off is given here.
# Columns and labels:
# [1] = test system: Protein cereblon/Epidermal growth factor receptor (Homo sapiens), P00533+Q96SW2 [UNDEFINED MUTATION]; assay: Protac activity at CRBN/EGFR exon 19 deletion mutant in human HCC827 cells assessed as induction of EGFR degradation at up to 1 uM treated 8 hrs post serum starvation measured after 16 hrs by Western blot analysis; format: cell-based
# [2] = test system: Protein cereblon/Epidermal growth factor receptor (Homo sapiens), P00533+Q96SW2 [UNDEFINED MUTATION]; assay: Protac activity at CRBN/EGFR exon 19 deletion mutant in human HCC827 cells assessed as induction of EGFR degradation at >=50 nM treated 8 hrs post serum starvation measured after 16 hrs by Western blot analysis relative to control; format: cell-based
# Method in brief: (§1)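 Cultured to 80% confluence in RPMI/1640 with 20% FBS at 37 °C and 5% CO2, then switched to serum-free medium for 8 h. Degraders were added over a concentration range up to 10 μM for 16 h, with gefitinib at 1 μM as reference. Lysates in Laemmli buffer were immunoblotted for EGFR, p-EGFR and p-AKT. DC50 came from band quantification by nonlinear regression (variable slope).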
# [3] = test system: Protein cereblon/Epidermal growth factor receptor (Homo sapiens), P00533+Q96SW2 [L858R]; assay: Protac activity at CRBN/EGFR L858R mutant in human H3255 cells assessed as induction of EGFR degradation at >=50 nM treated 8 hrs post serum starvation measured after 16 hrs by Western blot analysis relative to control; format: cell-based; method in brief: as §1
# [4] = test system: Protein cereblon/Epidermal growth factor receptor (Homo sapiens), P00533+Q96SW2 [L858R]; assay: Protac activity at CRBN/EGFR L858R mutant in human H3255 cells assessed as induction of EGFR degradation at 10 uM treated 8 hrs post serum starvation measured after 16 hrs by Western blot analysis; format: cell-based; method in brief: as §1
# [5] = test system: Protein cereblon/Epidermal growth factor receptor (Homo sapiens), P00533+Q96SW2 [UNDEFINED MUTATION]; assay: Protac activity at CRBN/EGFR exon 19 deletion mutant in human HCC827 cells assessed as reduction in EGFR autophosphorylation up to 10 uM treated 8 hrs post serum starvation measured after 16 hrs by Western blot analysis; format: cell-based; method in brief: as §1
# [6] = test system: Protein cereblon/Epidermal growth factor receptor (Homo sapiens), P00533+Q96SW2 [L858R]; assay: Protac activity at CRBN/EGFR L858R mutant in human H3255 cells assessed as reduction in EGFR autophosphorylation up to 10 uM treated 8 hrs post serum starvation measured after 16 hrs by Western blot analysis; format: cell-based; method in brief: as §1
# [7] = test system: Protein cereblon/Epidermal growth factor receptor (Homo sapiens), P00533+Q96SW2 [UNDEFINED MUTATION]; assay: Protac activity at CRBN/EGFR exon 19 deletion mutant in human HCC827 cells assessed as reduction in AKT phosphorylation up to 10 uM treated 8 hrs post serum starvation measured after 16 hrs by Western blot analysis; format: cell-based; method in brief: as §1
# [8] = target: Epidermal growth factor receptor (Homo sapiens, UniProt P00533); assay: Induction of wild-type EGFR degradation in human H1299 cells at up to 10 uM treated 8 hrs post serum starvation measured after 16 hrs by Western blot analysis; format: cell-based
# [9] = test system: Protein cereblon/Epidermal growth factor receptor (Homo sapiens), P00533+Q96SW2 [UNDEFINED MUTATION]; assay: Protac activity at CRBN/EGFR exon 19 deletion mutant in human HCC827 cells assessed as time required to induce 50% EGFR degradation at 100 nM treated 8 hrs post serum starvation by Western blot analysis; format: cell-based
# Method in brief: (§2)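 After 8 h serum starvation, cells got 100 nM degrader and were collected at serial time points for Western blot of EGFR and downstream signaling.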
# [10] = test system: Protein cereblon/Epidermal growth factor receptor (Homo sapiens), P00533+Q96SW2 [UNDEFINED MUTATION]; assay: Protac activity at CRBN/EGFR exon 19 deletion mutant in human HCC827 cells assessed as induction of EGFR degradation at 100 nM treated 8 hrs post serum starvation measured after 12 hrs by Western blot analysis relative to control; format: cell-based; method in brief: as §2
# [11] = test system: Protein cereblon/Epidermal growth factor receptor (Homo sapiens), P00533+Q96SW2 [L858R]; assay: Protac activity at CRBN/EGFR L858R mutant in human H3255 cells assessed as reduction in AKT phosphorylation at 100 nM treated 8 hrs post serum starvation by Western blot analysis; format: cell-based; details: TDE = time-dependent effect; method in brief: as §2
# [12] = test system: Protein cereblon/Epidermal growth factor receptor (Homo sapiens), P00533+Q96SW2 [UNDEFINED MUTATION]; assay: Protac activity at CRBN/EGFR exon 19 deletion mutant in human HCC827 cells assessed as induction of EGFR degradation at 0.1 to 1 uM incubated for 8 hrs in absence of FBS by Western blot analysis; format: cell-based
# [13] = test system: Protein cereblon/Epidermal growth factor receptor (Homo sapiens), P00533+Q96SW2 [L858R]; assay: Protac activity at CRBN/EGFR L858R mutant in human H3255 cells assessed as induction of EGFR degradation at 0.1 to 1 uM incubated for 8 hrs in absence of FBS by Western blot analysis; format: cell-based
# [14] = test system: Protein cereblon/Epidermal growth factor receptor (Homo sapiens), P00533+Q96SW2 [L858R]; assay: Protac activity at CRBN/EGFR L858R mutant in human H3255 cells assessed as induction of EGFR degradation at 100 nM measured after 8 hrs in presence of neddylation inhibitor MLN4924 by Western blot analysis; format: cell-based
# [15] = test system: Protein cereblon/Epidermal growth factor receptor (Homo sapiens), P00533+Q96SW2 [L858R]; assay: Protac activity at CRBN/EGFR L858R mutant in human H3255 cells assessed as induction of EGFR degradation at 100 nM measured after 8 hrs in presence of CRBN E3 ligase binder thalidomide by Western blot analysis; format: cell-based
# [16] = test system: Protein cereblon/Epidermal growth factor receptor (Homo sapiens), P00533+Q96SW2 [L858R]; assay: Protac activity at CRBN/EGFR L858R mutant in human H3255 cells assessed as induction of EGFR degradation at 100 nM measured after 8 hrs in presence of negative control MS154N by Western blot analysis; format: cell-based
# [17] = test system: Protein cereblon/Epidermal growth factor receptor (Homo sapiens), P00533+Q96SW2 [UNDEFINED MUTATION]; assay: Reversible protac activity at CRBN/EGFR exon 19 deletion mutant in human HCC827 cells assessed as recovery of EGFR degradation at 100 nM preincubated for 12 hrs followed by compound washout and measured after 24 hrs by Western blot analysis; format: cell-based
# Method in brief: (§3)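 Cells were serum-starved 8 h, then given degrader for 12 h. They were washed three times with PBS and harvested at the indicated time points after washout. EGFR, p-EGFR and p-AKT were read by Western blot.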
# [18] = test system: Protein cereblon/Epidermal growth factor receptor (Homo sapiens), P00533+Q96SW2 [UNDEFINED MUTATION]; assay: Reversible protac activity at CRBN/EGFR exon 19 deletion mutant in human HCC827 cells assessed as recovery of EGFR phosphorylation at 100 nM preincubated for 12 hrs followed by compound washout and measured after 24 hrs by Western blot analysis; format: cell-based; method in brief: as §3
# [19] = test system: Protein cereblon/Epidermal growth factor receptor (Homo sapiens), P00533+Q96SW2 [L858R]; assay: Reversible protac activity at CRBN/EGFR L858R mutant in human H3255 cells assessed as recovery of EGFR degradation at 100 nM preincubated for 12 hrs followed by compound washout and measured up to 48 hrs by Western blot analysis; format: cell-based; method in brief: as §3
# [20] = test system: Protein cereblon/Epidermal growth factor receptor (Homo sapiens), P00533+Q96SW2 [L858R]; assay: Reversible protac activity at CRBN/EGFR L858R mutant in human H3255 cells assessed as recovery of EGFR phosphorylation at 100 nM preincubated for 12 hrs followed by compound washout and measured up to 48 hrs by Western blot analysis; format: cell-based; method in brief: as §3
# [21] = test system: Protein cereblon/Epidermal growth factor receptor (Homo sapiens), P00533+Q96SW2 [UNDEFINED MUTATION]; assay: Protac activity at CRBN/EGFR exon 19 deletion mutant in human HCC827 cells assessed as induction of EGFR degradation at 100 nM measured after 16 hrs by LC-MS analysis relative to control; format: cell-based
# [22] = test system: HCC827; assay: Up regulation of HMGCS1 expression in human HCC827 cells at 100 nM measured after 16 hrs by LC-MS analysis; format: functional, cell-based
# Method in brief: (§4)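 HCC-827 cells serum-starved 8 h, then treated at 100 nM for 16 h. Collected for label-free quantitative LC–MS proteomics; LFQ intensity compared between treated and control groups; three independent experiments.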
# [23] = test system: HCC827; assay: Down regulation of SLC30A7 expression in human HCC827 cells at 100 nM measured after 16 hrs by LC-MS analysis; format: functional, cell-based; method in brief: as §4
# [24] = test system: HCC827; assay: Down regulation of NELFE expression in human HCC827 cells at 100 nM measured after 16 hrs by LC-MS analysis; format: functional, cell-based; method in brief: as §4
# [25] = Cmax in Swiss albino mouse at 50 mg/kg, ip measured after 8 hrs; format: ADME, organism-based; set-up: dose 50 mg/kg, route intraperitoneal; details: in vivo
# [26] = Toxicity in Swiss albino mouse assessed as clinical changes at 50 mg/kg, ip; format: organism-based; details: in vivo
# Protein cereblon/Epidermal growth factor receptor (Homo sapiens), P00533+Q96SW2 [UNDEFINED MUTATION], sequence (P00533 whole entry, looked up, stated change not applied): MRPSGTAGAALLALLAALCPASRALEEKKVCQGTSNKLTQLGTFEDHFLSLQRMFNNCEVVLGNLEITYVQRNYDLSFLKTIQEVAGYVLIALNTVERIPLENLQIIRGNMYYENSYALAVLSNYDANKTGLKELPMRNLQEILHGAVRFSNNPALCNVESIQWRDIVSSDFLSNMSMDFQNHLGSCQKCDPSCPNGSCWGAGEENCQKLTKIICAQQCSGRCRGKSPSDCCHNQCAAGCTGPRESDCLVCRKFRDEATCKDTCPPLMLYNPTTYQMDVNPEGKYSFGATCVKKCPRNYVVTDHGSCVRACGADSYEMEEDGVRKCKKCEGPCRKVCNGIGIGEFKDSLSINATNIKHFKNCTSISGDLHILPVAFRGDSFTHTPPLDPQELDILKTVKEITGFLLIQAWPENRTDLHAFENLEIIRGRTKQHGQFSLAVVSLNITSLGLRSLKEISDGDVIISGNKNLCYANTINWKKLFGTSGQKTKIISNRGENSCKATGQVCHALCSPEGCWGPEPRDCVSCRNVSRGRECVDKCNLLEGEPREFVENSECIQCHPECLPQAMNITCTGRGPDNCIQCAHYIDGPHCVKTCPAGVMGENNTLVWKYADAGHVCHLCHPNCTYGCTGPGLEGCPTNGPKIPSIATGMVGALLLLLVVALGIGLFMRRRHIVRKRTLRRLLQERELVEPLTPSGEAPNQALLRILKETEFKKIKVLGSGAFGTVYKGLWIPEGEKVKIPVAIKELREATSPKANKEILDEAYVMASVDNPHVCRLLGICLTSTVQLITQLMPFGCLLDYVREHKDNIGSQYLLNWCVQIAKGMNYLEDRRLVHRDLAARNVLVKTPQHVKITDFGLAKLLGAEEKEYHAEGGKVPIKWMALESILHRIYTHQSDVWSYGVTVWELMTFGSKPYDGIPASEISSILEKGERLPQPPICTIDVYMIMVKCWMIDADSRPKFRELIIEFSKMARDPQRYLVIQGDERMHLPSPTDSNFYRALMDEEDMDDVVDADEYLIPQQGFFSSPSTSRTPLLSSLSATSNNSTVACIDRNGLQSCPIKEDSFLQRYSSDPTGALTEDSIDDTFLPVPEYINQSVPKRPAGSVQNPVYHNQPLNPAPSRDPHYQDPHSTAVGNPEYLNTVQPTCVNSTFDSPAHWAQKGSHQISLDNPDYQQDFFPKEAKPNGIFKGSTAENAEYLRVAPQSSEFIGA
# Protein cereblon/Epidermal growth factor receptor (Homo sapiens), P00533+Q96SW2 [UNDEFINED MUTATION], sequence (Q96SW2 whole entry, looked up, stated change not applied): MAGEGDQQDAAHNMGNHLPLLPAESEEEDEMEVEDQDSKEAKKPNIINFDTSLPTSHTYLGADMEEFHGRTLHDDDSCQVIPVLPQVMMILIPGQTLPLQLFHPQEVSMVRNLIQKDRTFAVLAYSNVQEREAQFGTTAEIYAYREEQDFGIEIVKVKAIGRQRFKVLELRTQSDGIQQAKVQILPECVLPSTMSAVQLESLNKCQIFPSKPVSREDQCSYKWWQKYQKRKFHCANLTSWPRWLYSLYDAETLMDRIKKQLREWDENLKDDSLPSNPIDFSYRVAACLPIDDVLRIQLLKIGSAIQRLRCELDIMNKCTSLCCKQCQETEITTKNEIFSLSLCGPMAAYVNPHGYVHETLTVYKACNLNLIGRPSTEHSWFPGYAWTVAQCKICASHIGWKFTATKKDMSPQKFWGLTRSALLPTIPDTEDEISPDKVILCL
# Epidermal growth factor receptor, sequence (P00533 whole entry): as the sequence (P00533 whole entry, looked up, stated change not applied) above
smiles,measurement,setting,value
COc1cc2ncnc(Nc3ccc(F)c(Cl)c3)c2cc1OCCCN1CCN(CCC(=O)NCCCCCCCCOc2cccc3c2C(=O)N(C2CCC(=O)NC2=O)C3=O)CC1 (stereo unspecified),Activity,[1],Active
same,%max,[2],> 95%
same,%max,[3],> 95%
same,Activity,[4],Active
same,Activity,[5],Active
same,Activity,[6],Active
same,Activity,[7],Active
same,Activity,[8],Not Active
same,T1/2,[9],3.5 h
same,Activity,[10],100%
same,Activity,[11],Tde
same,Activity,[12],Active
same,Activity,[13],Active
same,Activity,[14],inactive
same,Activity,[15],inactive
same,Activity,[16],inactive
same,Activity,[17],Active
same,Activity,[18],Active
same,Activity,[19],Active
same,Activity,[20],Active
same,Activity,[21],> 75%
same,Activity,[22],Active
same,Activity,[23],Active
same,Activity,[24],Active
same,Cmax,[25],500 nM
same,Activity,[26],Non-Toxic
